Assay results: ChEMBL document CHEMBL4651341, “The discovery of a novel series of compounds with single-dose efficacy against juvenile and adult Schistosoma species” (PLoS Negl Trop Dis, 2021)
Values after ≈ are worked out from the molar mass of the structure shown.

What was measured:
[1] = Mean time to peak plasma concentration in Swiss albino male mice at […] per compound (administered orally in a mixture of 5 compounds to 3 mice) assessed by LCMS/MS.; format: ADME, organism-based; conditions: mouse, po
[2] = Mean plasma concentration at 4h in Swiss albino male mice at […] per compound (administered orally in a mixture of 5 compounds to 3 mice) assessed by LCMS/MS.; format: ADME, organism-based; conditions: mouse, po
[3] = Mean AUC inf in Swiss albino male mice at 1 mg/kg per compound (administered iv in a mixture of 5 compounds to 3 mice) assessed by LCMS/MS.; format: ADME, organism-based; conditions: male, Swiss albino, mouse, in vivo
Method in brief: (§1)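 Male Swiss albino mice (~30 g), 3 per experiment, mostly dosed as mixtures of 5 compounds iv via the lateral tail vein. Vehicle: 10% DMSO/90% 50 mM Na2HPO4 with 0.5% Tween-80. Blood sampled at 5, 15, 30 min and 1, 2, 4, 8, 24 h. Plasma stored at −20 °C and quantified by LC-MS after acetonitrile precipitation.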

[4] = Percentage of parent compound remaining after incubation for 90 minutes with cyropreserved mouse hepatocytes at a concentration of 1uM compound and […], determined by LCMS; format: ADME, tissue-based, Hepatocyte; conditions: cryopreserved mouse hepatocytes, read-out: Stability
Method in brief: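 Compound was incubated at 1 µM final (2 µM working solution mixed 1:1 with hepatocyte suspension) in supplemented KHB pH 7.4. Conditions: 37 °C, 5% CO2, gentle mixing, duplicates. Reaction quenched with ice-cold acetonitrile containing standard; analysed by LC-MS/MS. % remaining = AUC at t / AUC at T0.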

[5] = Mean plasma concentration at 24h in Swiss albino male mice at […] per compound (administered orally in a mixture of 5 compounds to 3 mice) assessed by LCMS/MS.; format: ADME, organism-based; conditions: mouse, po
Schistosoma mansoni [6] = assay: Concentration required to kill 50% of 42 day old worms 5 days after drug treatment.; format: functional, organism-based; conditions: Puerto Rican, 120 h
Method in brief: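 Adult S. mansoni were perfused from CD1 mice 6 weeks post-infection and washed. They were cultured 3 pairs per well in 1 mL DMEM with 2 mM glutamine, penicillin/streptomycin and 10% FCS […] at 37 °C, 5% CO2. Viability of individual worms was scored on day 5 (120 h).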

[7] = Mean volume of distribution at steady state in Swiss albino male mice at 1 mg/kg per compound (administered iv in a mixture of 5 compounds to 3 mice) assessed by LCMS/MS.; format: ADME, organism-based; conditions: mouse, in vivo, read-out: Volume
Method in brief: (§2)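 Male Swiss albino mice (~30 g), 3 per experiment, mostly dosed as mixtures of 5 compounds iv via the lateral tail vein. Vehicle: 10% DMSO/90% 50 mM Na2HPO4 with 0.5% Tween-80. Plasma stored at −20 °C and quantified by LC-MS after acetonitrile precipitation.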

[8] = Mean half-life in Swiss albino male mice at 1 mg/kg per compound (administered iv in a mixture of 5 compounds to 3 mice) assessed by LCMS/MS.; format: ADME, organism-based; conditions: mouse, in vivo; method in brief: as §2
[9] = Mean oral bioavailability in Swiss albino male mice at […] per compound (administered in a mixture of 5 compounds to 3 mice) assessed by LCMS/MS.; further: dose 2.5 mg/kg; format: ADME, organism-based; conditions: mouse, in vivo
Schistosoma mansoni [10] = assay: Concentration required to kill 50% of 21 day old worms 5 days after drug treatment.; format: functional, organism-based; conditions: Puerto Rican, 120 h
Method in brief: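 Juvenile S. mansoni (Puerto Rican strain) were perfused from CD1 mice 3 weeks post-infection and washed. They were cultured 6–8 per well in 200 µL DMEM with 2 mM glutamine, penicillin/streptomycin and 10% FCS at 37 °C, 5% CO2. Viability of individual worms was scored on day 5 after dosing (120 h).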

[11] = Mean observed clearance in Swiss albino male mice at 1 mg/kg per compound (administered iv in a mixture of 5 compounds to 3 mice) assessed by LCMS/MS.; format: ADME, organism-based; conditions: male, Swiss albino, mouse, in vivo, read-out: Clearance (converted); method in brief: as §1
[12] = Solubility at 25 degC of compound (diluted from DMSO) in PBS at pH 7.4 determined after 24h (1h sonication, 22h shaking, 1h sonication) by LCMS/MS; format: physicochemical
[13] = Concentration required to kill 50% HepG2 cells as detected by MTT staining; format: toxicity, cell-based; conditions: homo sapiens, read-out: TC50 (the source's name)
[14] = Partition coefficient of compound between n-octanol and PBS (pH7.4); format: physicochemical; conditions: octanol/water, pH 7.4
Method in brief: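 Shake-flask method using octanol and PBS pH 7.4, each pre-saturated with the other. Compound was shaken 2 h at 850 rpm, 25 °C, then the phases were separated by centrifugation and both layers diluted and analysed by LC-MS/MS. LogD = log(octanol AUC × relative dilution / buffer AUC).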

[15] = male, Swiss albino, read-out: Bioavailability

| Structure (SMILES) | Tmax [1] | concentration at 4 h [2] | AUC(0-inf) [3] | remaining at 1.5 h, 1 µM [4] | concentration at 24 h [5] | EC50 (Schistosoma mansoni [6]) | Vd [7] | half-life [8] | bioavailability [9, 15] | EC50 (Schistosoma mansoni [10]) | clearance [11] | solubility kinetic at 24 h [12] | CC50 [13] | Lipophilicity [14] | bioavailability [9] |
| --- | --- | --- | --- | --- | --- | --- | --- | --- | --- | --- | --- | --- | --- | --- | --- |
| CC(C)c1nc2cnc(-c3ccc(F)c(C(F)(F)F)c3)cn2c1-c1ccc2[nH]ncc2c1 | 40 min | 371 ng/mL | 1440 ng·h/mL | 41.3% | 60.5 ng/mL | 185 nM | 3.16 L/kg | 479 min | 81.8% | 174 nM | 5.83 mL/min/kg |  |  |  |  |
| Fc1c(-c2c(C(F)(F)F)nc3cnc(-c4ccnc(C(F)(F)F)c4)cn23)ccc2[nH]ncc12 |  |  |  | 76.5% |  | 117 nM |  |  |  | 138 nM |  | 2.95 µM (≈ 1.38 µg/mL) | 7 µM |  |  |
| Cc1c(-c2c(C(F)(F)F)nc3cnc(-c4ccc(F)c(C(F)(F)F)c4)cn23)ccc2[nH]ncc12 | 40 min | 250 ng/mL | 2000 ng·h/mL |  | 98.1 ng/mL |  | 7.87 L/kg | 1420 min | 65.2% | 760 nM | 4.3 mL/min/kg |  |  |  |  |
| CC(C)c1nc2cnc(-c3cccc(C(F)(F)F)c3)cn2c1-c1c(F)cc(O)cc1F |  |  |  | 30.2% |  | < 45.5 nM |  |  |  | 93.7 nM |  | 0.951 µM (≈ 0.412 µg/mL) | 7.5 µM |  |  |
| Cc1noc(C)c1-c1cn2c(-c3ccc(O)cc3)cnc2cn1 | 0.6 min |  | 61.2 ng·h/mL |  |  |  | 0.493 L/kg | 3.65 min | 0.01% | > 25000 nM | 140 mL/min/kg |  |  |  |  |
| Cc1nc2cnc(-c3ccc(F)c(C(F)(F)C(F)(F)F)c3)cn2c1-c1c(F)cc(O)cc1F |  |  |  | 31.6% |  | 19.5 nM |  |  |  | 20.5 nM |  | 2.43 µM (≈ 1.15 µg/mL) | 8.8 µM |  |  |
| Fc1c(-c2c(C(F)(F)F)nc3cnc(-c4cccc(C(F)(F)F)c4)cn23)ccc2[nH]ncc12 |  |  |  | 69% |  | 25.2 nM |  |  |  | 41.5 nM |  |  |  |  |  |
| Fc1ccc(-c2cn3c(-c4ccc5[nH]ncc5c4)c(C(F)(F)F)nc3cn2)cc1C(F)(F)F | 100 min | 322 ng/mL | 2730 ng·h/mL | 56.2% | 208 ng/mL | 329 nM | 6.69 L/kg | 1400 min | 91.3% | 350 nM | 3.08 mL/min/kg |  |  |  |  |
| Oc1cc(F)c(-c2c(C3CC3)nc3cnc(-c4ccc(F)c(C(F)(F)C(F)(F)F)c4)cn23)c(F)c1 |  |  |  | 54.3% |  | 10.5 nM |  |  |  | 23.9 nM |  | 3.14 µM (≈ 1.57 µg/mL) | 9.4 µM |  |  |
| Fc1ccc(-c2cn3c(-c4ccc5[nH]ncc5c4F)c(C(F)(F)F)nc3cn2)cc1C1CC1 | 40.2 min | 131 ng/mL | 270 ng·h/mL |  | 6.53 ng/mL | 12 nM | 4.45 L/kg | 169 min | 135% | 19.3 nM | 31.5 mL/min/kg |  | 10.5 µM |  |  |
| Fc1c(-c2c(C3CC3)nc3cnc(-c4cccc(S(F)(F)(F)(F)F)c4)cn23)ccc2[nH]ncc12 |  |  |  | 80.9% |  | 20.7 nM |  |  |  | 35.8 nM |  | 1.7 µM (≈ 0.842 µg/mL) | 20.7 µM |  |  |
| CC(C)c1nc2cnc(-c3ccc(F)c(S(F)(F)(F)(F)F)c3)cn2c1-c1ccc2[nH]ncc2c1F | 140 min | 381 ng/mL | 1470 ng·h/mL | 68.1% | 71.4 ng/mL | 11.2 nM | 3.39 L/kg | 538 min | 83.3% | 8.21 nM | 5.75 mL/min/kg | 0.865 µM (≈ 0.446 µg/mL) |  |  |  |
| CC(C)c1cccc(-c2cn3c(-c4ccc5[nH]ncc5c4F)c(C(F)(F)F)nc3cn2)c1 |  |  |  | 16.7% |  | 5.3 nM |  |  |  | 5.18 nM |  |  | 12.9 µM |  |  |
| CC(C)Oc1cc(-c2cn3c(-c4ccc5[nH]ncc5c4F)c(C(F)(F)F)nc3cn2)ccc1F | 40.2 min | 185 ng/mL | 340 ng·h/mL |  |  |  |  |  |  |  |  |  | 9.25 µM | 5.47 = | 152% |
| CC(C)c1nn2cnc(-c3ccc(F)c(C(F)(F)F)c3)cc2c1-c1c(F)cc(O)cc1F | 20 min | 22.4 ng/mL | 342 ng·h/mL | 42.2% | 0.01 ng/mL | 21.7 nM | 1.77 L/kg |  | 14.3% | 26.9 nM | 25.2 mL/min/kg | 6.55 µM (≈ 2.96 µg/mL) | 8.9 µM |  |  |
| CC(C)c1nc2cnc(-c3ccc(F)c(C(F)(F)F)c3)cn2c1-c1ccc(O)cc1Cl |  |  |  | 20.3% |  | 102 nM |  |  |  | 127 nM |  |  |  |  |  |
| Cc1nc2cnc(-c3cccc(C(F)(F)C(F)(F)F)c3)cn2c1-c1c(F)cc(O)cc1F | 15 min | 55.8 ng/mL | 320 ng·h/mL | 33.5% | 7 ng/mL | 33.9 nM | 8.08 L/kg |  | 57.1% | 35.1 nM | 26.2 mL/min/kg | 2.33 µM (≈ 1.06 µg/mL) | 9.3 µM |  |  |
| Fc1ccc(-c2cn3c(-c4ccc5[nH]ncc5c4F)c(C(F)(F)F)nc3cn2)cc1C1CCC1 | 79.8 min | 123 ng/mL | 230 ng·h/mL |  | 3.2 ng/mL | 45.8 nM | 3.77 L/kg | 132 min | 121% | 59.1 nM | 35.7 mL/min/kg |  | 6.09 µM |  |  |
